M4 ag: human M4 muscarinic receptor agonists, primary screen, CHO-K1 cells, Fluo-8 calcium fluorescence | Muscarinic acetylcholine receptor M4 (Homo sapiens), P08173 | CHO-K1 hM4/Gqi5; vehicle 0%, full acetylcholine response 100% | activation, % at 3 µM | 360,000 tested, 0.14% active | AID 624127, 2012;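 active = activation above the run mean over all test wells plus 3 SD, cut at about 32% in these data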;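 note: peak over basal fluorescence ratio per well then scaled between controls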
CHRM4 antagonist: human M4 muscarinic receptor antagonists, primary screen, CHO cells, Fluo-8 calcium fluorescence; CHO-hM4 cells, ACh EC80; inhibition, % at 3 µM; Muscarinic acetylcholine receptor M4 (Homo sapiens), P08173; 360,000 tested, 0.73% active;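 active = inhibition above its plate's cutoff, the mean inhibition of sample wells plus 3 SD, cut at about 27% in these data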
M4 PAM: human M4 muscarinic receptor positive allosteric modulators, primary screen, CHO-K1 cells, Fluo-8 calcium fluorescence | Muscarinic acetylcholine receptor M4 (Homo sapiens), P08173 | CHO-K1 hM4/Gqi5, ACh EC20; 0% = ACh EC20, 100% = maximal ACh | activation, % at 3 µM | 360,000 tested, 0.4% active | AID 624126, 2012;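 active = activation above its plate's cutoff, the mean activation of sample wells plus 3 SD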
M5 ag: human M5 muscarinic receptor agonists, primary screen, CHO-K1 cells, Fluo-8 calcium fluorescence. Muscarinic acetylcholine receptor M5 (Homo sapiens), P08912. CHO-K1 hM5 cells; 0% DMSO wells, 100% maximal acetylcholine response. activation, % at 3 µM. 360,000 tested, 0.19% active;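 active = activation above the run's mean over test compounds plus 3 SD, cut at about 23% in these data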;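 note: signal is peak over basal fluorescence ratio across the kinetic read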
Target sequence (P08912 whole entry, looked up): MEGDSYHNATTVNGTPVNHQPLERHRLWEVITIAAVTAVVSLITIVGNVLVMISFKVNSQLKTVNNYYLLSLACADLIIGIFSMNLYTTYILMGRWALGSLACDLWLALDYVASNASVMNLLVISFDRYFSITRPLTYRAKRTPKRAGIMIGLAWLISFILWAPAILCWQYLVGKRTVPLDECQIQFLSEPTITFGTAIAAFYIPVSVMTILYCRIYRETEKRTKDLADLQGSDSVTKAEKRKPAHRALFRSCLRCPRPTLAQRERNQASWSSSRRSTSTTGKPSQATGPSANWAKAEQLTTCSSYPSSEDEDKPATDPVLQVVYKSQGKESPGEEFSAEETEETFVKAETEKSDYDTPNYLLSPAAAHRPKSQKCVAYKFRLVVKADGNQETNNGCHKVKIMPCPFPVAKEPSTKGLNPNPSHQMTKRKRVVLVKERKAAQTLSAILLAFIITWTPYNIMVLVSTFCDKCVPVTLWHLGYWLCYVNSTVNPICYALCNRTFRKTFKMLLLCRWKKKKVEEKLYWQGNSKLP
CHRM5 PAM: human M5 muscarinic receptor positive allosteric modulators, primary screen, CHO-K1 cells, Fluo-8 calcium fluorescence | CHO-K1 hM5, ACh EC20 PAM; 0% = ACh EC20, 100% = ACh EC100 | activation, % at 3 µM | 360,000 tested, 0.3% active;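 active = activation above the run cutoff, the mean activation of all test compounds plus 3 SD, cut at about 18% in these data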
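Replicates: One well per compound, no replicates | System: Human M5 receptor in CHO-K1 cells | Benchmarks: Low control EC20 acetylcholine (0%), high control EC100 acetylcholine (100%) | Probe or stimulus: Acetylcholine, EC20 level | Times: Fluo-8 loading 80 min at 37 °C plus 30 min room temperature | Signal: Intracellular calcium via Fluo-8 fluorescence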
M5 antag: human M5 muscarinic receptor antagonists, primary screen, CHO cells, Fluo-8 calcium fluorescence | Muscarinic acetylcholine receptor M5 (Homo sapiens), P08912 | CHO-hM5 cells, ACh EC80 | inhibition, % at 3 µM | 360,000 tested, 0.59% active | AID 624040, 2012;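 active = inhibition above a per-plate cutoff, the mean of that plate's test compounds plus 3 SD, cut at about 27% in these data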
Numbers stand for hits; . = inactive. A selection: hits, their analogues and other compounds. The true share with any hit is near 1.8%.

SMILES	M4 ag	CHRM4 antagonist	M4 PAM	M5 ag	CHRM5 PAM	M5 antag
CCOc1ccccc1C(=O)NC(C(=O)N(C)c1c(N)n(Cc2ccccc2)c(=O)[nH]c1=O)C(C)C (stereo unspecified)	.	.	.	.	.	.
CCOC(=O)Cn1c(=O)oc2cc(S(=O)(=O)NCCc3ccc(C)cc3)ccc21	.	.	.	.	.	.
Cc1ccc(Cn2nnc3c(=O)[nH]c(C4CCN(S(=O)(=O)c5ccc(S(=O)(=O)NC6CC6)cc5)CC4)nc32)cc1	.	.	.	.	.	.
C/C(CC(=O)Nc1ccc(Cl)cc1Cl)=N\NC(=O)C(=O)N1CCCC1	.	.	.	.	.	.
COc1ccc(-c2cc(-c3nc4ccccn4c3NCc3ccccc3)ccc2OC)cc1	.	84	.	.	.	48
COc1cccc(-c2nn(-c3ccccc3)cc2CNC(C)Cn2cncn2)c1 (stereo unspecified)	.	.	.	.	.	.
CC(C)NC(=O)C1(C)CCCN1C/C=C/c1ccccc1 (stereo unspecified)	.	.	.	.	.	.
Cn1nnnc1SCCNCc1cc(Cl)ccc1OCc1ccccc1	.	.	.	.	.	.
O=[N+]([O-])c1ccccc1C(=Nc1ccccc1)c1c(O)cc(O)cc1O	.	.	.	.	.	.
Cc1ccc(C(=O)NCC(=O)NCC(=O)OCc2ccc(Oc3ccc([N+](=O)[O-])cc3)cc2)cc1	.	.	.	.	.	31
Cc1cccc(OCc2nnc3n2CCCCC3)c1	.	.	.	.	36	31
O=C1c2ccccc2C(=O)N1CCC#Cc1ccc2cc(CCCO)oc(=O)c2c1	.	.	.	.	.	.
O=C(NNC(=O)c1ccc(Oc2cc(Cl)cc(Cl)c2)o1)c1ccccc1	.	.	.	.	.	.
CCCC(C)(C)C(=O)N1CCC1(C)C(=O)NS(=O)(=O)c1cccc(Cl)c1 (stereo unspecified)	.	.	.	.	.	.
c1ccc(OCCOCCN2CCN(C(c3ccccc3)c3ccccc3)CC2)cc1	.	86.4	.	.	.	51.9
CCOC(=O)c1cnc(SCCc2ccccc2)nc1N	.	.	35	.	.	.
CC(C)OP(=O)(OC(C)C)C(Nc1cccc(C(=O)O)c1)c1ccccc1 (stereo unspecified)	.	.	.	.	.	.
Cc1cc(C)cc(-c2nnc(SCC(=O)NCC3CCCO3)o2)c1 (stereo unspecified)	.	.	23.0	.	.	.
CCOC(=O)N1CCN(C(=O)c2ccc3c(c2)NC(=O)C(N2CCOCC2)S3)CC1 (stereo unspecified)	.	.	.	.	19	.
O=C(CC[C@H]1O[C@@H](n2ccc(=O)[nH]c2=O)[C@H](O)[C@@H]1O)N1CCN(c2ccccn2)CC1	.	.	21	.	.	.
CC(C)=C(C#N)c1nc2ccccc2s1	.	.	.	.	.	27
CCCCCCCCOc1ccc(C(=O)O)cc1	.	.	22	.	.	.
O=C(c1ccc(OC2CCN(Cc3ccccc3C(F)(F)F)CC2)cc1)N1CCCCC1	.	.	.	.	.	29
S=C1NCC(c2ccccc2)S1 (stereo unspecified)	.	.	.	.	18	.
CC(=O)Oc1ccccc1N1C(=O)c2ccc(C(=O)O)cc2C1=O	.	31	.	.	.	.
SMILES	M4 ag	CHRM4 antagonist	M4 PAM	M5 ag	CHRM5 PAM	M5 antag
Cc1cccc(NC(=O)CN(C)C(=O)c2ccc3ccccc3n2)c1C	.	.	.	.	.	.
CCN1C(=O)[C@H]2[C@@H](c3ccc(OC)cc3)N[C@]3(CCCN(Cc4ccc(OC)cc4)C3=O)[C@H]2C1=O	.	.	.	.	.	.
O=C1NC[C@@H](CCCCN2C[C@H](Cc3ccc(O)cc3)N(CC3CCCCC3)C(=O)C2=O)N(CCC2CCCCC2)C1=O	71	.	.	37	.	.
COc1ccc(/C=C2/SC(=O)N(CC(=O)NCCC(C)C)C2=O)cc1OC	.	.	.	.	.	.
CCn1c(=O)c(=O)[nH]c2cc(C(=O)NC3CCCc4ccccc43)ccc21 (stereo unspecified)	.	.	36	.	.	.
Cc1nn(C)c(C)c1CN(Cc1nc(CCC(C)C)no1)C(C)C	.	.	.	.	.	31.6
Nc1ccccc1-c1nnc2n1CCCCC2	.	.	.	.	.	.
CCc1c(-c2ccc(Cl)cc2)ncn1Cc1cccc(-c2ccccc2)c1	.	.	.	.	.	.
CCN(CC)CCCn1c2c(c(SCC(=O)N3CCc4ccccc43)nc1=O)CCC2	.	.	.	.	.	.
O=c1[nH]c(C2CCN(S(=O)(=O)c3cccc(Cl)c3)CC2)nc2c1nnn2Cc1ccccc1	.	96	.	.	.	.
CCCN1C2=C(C(=O)CC(C)(C)C2)C(c2ccc(F)cc2)C2=C1c1ccccc1C2=O (stereo unspecified)	.	.	30	.	.	.
O=C(Nc1ccccc1)Nc1csc2ccccc12	.	.	.	.	.	29
Cc1cc(Cl)ccc1OCC(=O)NCc1ccncc1	.	.	.	.	.	.
CCOc1cccc(-c2cc(NCCc3ccccn3)n3nccc3n2)c1	.	.	.	.	.	.
OC(C#CCN1CCCCC1)(c1ccccc1)c1ccccc1	.	100	.	.	.	100
Cc1cc(-c2ccccc2)n(-c2ccc(C(=O)N3CCN(c4ncccn4)CC3)cc2)n1	.	32	.	.	.	.
COc1cc(/C=C2/SC(=S)N(Cc3ccccc3)C2=O)ccc1OCC(=O)O	.	.	.	.	.	.
CCc1c(-c2ccccc2)ncn1Cc1cccc(-c2ccccc2)c1	.	.	.	.	.	27.2
O=C(NNC(=O)c1ccc(Oc2ccc(C3SCCS3)cc2)o1)c1ccc(Cl)cc1	.	27	.	.	.	.
CCOC(=O)/C(C#N)=N/Nc1ccc(S(=O)(=O)N2CCc3ccccc32)cc1	.	.	.	.	.	27.2
C=CCN(C(=O)CN1CCCCC1)c1nc(-c2ccccc2)cs1	.	.	.	.	.	.
Cc1cc(C)c(C(O)c2ncc(-c3cccc4ccccc34)[nH]2)c(C)c1 (stereo unspecified)	.	.	.	.	.	.
CCC(=O)c1ccc2c(c1)N(CCCN(C)C)c1ccccc1S2	.	38.9	.	.	.	74.4
CCn1c(SCC(=O)c2cc(OC)ccc2OC)nnc1-c1ccncc1	.	.	.	.	.	.
CCCCn1cc(C(=O)c2cc(Br)ccc2O)cc(C#N)c1=O	.	.	.	.	.	29
Cc1csc(C(=O)NCC(=O)NNC(=O)c2cccc(Cl)c2)c1	.	.	.	.	.	.
O=C(COC(=O)CCC1CCCC1)Nc1ccccc1OC(F)F	.	.	22	.	.	.
Cn1nc(C(C)(C)C)cc1NC(=O)Nc1cc(Cl)cc(Cl)c1	.	.	.	.	.	34.3

Screens deposited in PubChem BioAssay by The Scripps Research Institute Molecular Screening Center.
